Results on five compounds are retold here after ChEMBL document CHEMBL1124493, “Synthesis and tumor uptake of 5-82Br- and 5-131I-labeled 5-halo-1-(2-fluoro-2-deoxy-beta-D-ribofuranosyl)uracils” (J Med Chem, 1989).

Molecules are shown by their SMILES.

In one experiment the test system is Nucleic Acid. The experiment in a line: Incorporation of compound into DNA of human and mammalian cells, by replacing thymidine. The format is functional.
Regarding `O=c1[nH]c(=O)n([C@H]2C[C@H](O)[C@@H](CO)O2)cc1Br` [BROXURIDINE], the Replacement was determined as 43%.

Another experiment is filed under the species Mus musculus. Put plainly: Inhibition constant for influx competition with [6-3H]thymidine in mouse erythrocytes. It counts as functional. The method in brief: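 Freshly harvested mouse erythrocytes were exposed to various concentrations of test nucleoside and [6-3H]thymidine, and zero-trans thymidine influx was measured. Extracellular [6-3H]thymidine was measured over time by liquid scintillation counting of aliquots. The Ki for competition at the nucleoside transporter was derived by previously described methods.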
`O=c1[nH]c(=O)n([C@H]2C[C@H](O)[C@@H](CO)O2)cc1Br` [BROXURIDINE]: affinity was put at a Ki of 140 µM.

Compound `O=c1ccn([C@H]2C[C@H](O)[C@@H](CO)O2)c(=O)[nH]1` [DEOXYURIDINE] registered an inhibitory constant (Ki) of 130 µM.

As for `Cc1cn([C@H]2C[C@H](O)[C@@H](CO)O2)c(=O)[nH]c1=O` [DOXRIBTIMINE], the Ki is 80 µM.

Turning to `O=c1[nH]c(=O)n([C@H]2C[C@H](O)[C@@H](CO)O2)cc1I` [IDOXURIDINE], affinity was put at a Ki of 210 µM.

Regarding `O=c1ccn([C@@H]2O[C@H](CO)[C@@H](O)[C@H]2F)c(=O)[nH]1`, the Ki was determined as 120 µM.

A word on the Ki: it is a dissociation constant, usually derived from enzyme kinetics or from competition with a known ligand. Low values mean tighter binding, high ones weaker binding.
